From ChEMBL document CHEMBL4251654, “Structure-based design of human immuno- and constitutive proteasomes inhibitors” (Eur J Med Chem, 2018)

Columns and labels:
[1] = molecular target: T1, Proteasome Macropain subunit MB1 (Homo sapiens, UniProt P28074); test: Inhibition of human 20S constitutive proteasome beta-5 using Suc-LLVY-AMC as substrate incubated for 15 mins measured for 45 mins by fluorescence assay
T1 sequence (P28074 whole entry): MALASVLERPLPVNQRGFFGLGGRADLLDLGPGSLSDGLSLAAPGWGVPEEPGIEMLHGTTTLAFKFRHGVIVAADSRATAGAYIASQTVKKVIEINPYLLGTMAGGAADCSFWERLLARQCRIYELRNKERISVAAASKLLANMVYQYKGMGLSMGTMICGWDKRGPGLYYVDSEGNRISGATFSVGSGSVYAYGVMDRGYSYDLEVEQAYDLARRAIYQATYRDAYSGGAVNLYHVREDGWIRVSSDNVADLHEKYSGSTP
Procedure, shortened: (§1)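 Human 20S cCP or iCP (0.3 nM) was exposed to compound (0.001-50 μM) for 15 min in pH 8 buffer of 20 mM Tris-HCl, 10% glycerol, 0.01% SDS, 2% DMSO. Suc-LLVY-AMC at 20 μM followed. Fluorescence (ex 360/em 460 nm) was read 45 min at 37 °C versus untreated enzyme.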

[2] = molecular target: T2, Proteasome subunit beta type-8 (Homo sapiens, UniProt P28062); test: Inhibition of human 20S immunoproteasome beta-5 using Suc-LLVY-AMC as substrate incubated for 15 mins measured for 45 mins by fluorescence assay; procedure, shortened: as §1
T2 sequence (P28062 whole entry): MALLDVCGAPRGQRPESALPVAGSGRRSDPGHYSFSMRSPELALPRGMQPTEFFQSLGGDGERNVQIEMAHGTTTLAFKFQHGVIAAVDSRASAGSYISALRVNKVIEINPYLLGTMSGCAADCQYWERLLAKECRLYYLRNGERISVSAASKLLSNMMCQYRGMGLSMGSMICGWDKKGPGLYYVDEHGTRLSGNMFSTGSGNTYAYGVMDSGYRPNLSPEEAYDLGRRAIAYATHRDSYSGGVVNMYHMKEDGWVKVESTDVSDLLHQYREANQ

[3] = molecular target: T3, Proteasome Macropain subunit MB1 (Homo sapiens) (UniProt P28074); test: Inhibition of human 20S constitutive proteasome beta-5 at 50 uM using Suc-LLVY-AMC as substrate incubated for 15 mins measured for 45 mins by fluorescence assay relative to control; procedure, shortened: as §1
T3 sequence (whole entry): T1 sequence (P28074 whole entry)

[4] = molecular target: T4, Proteasome subunit beta type-8 (Homo sapiens) (UniProt P28062); test: Inhibition of human 20S immunoproteasome beta-5 at 50 uM using Suc-LLVY-AMC as substrate incubated for 15 mins measured for 45 mins by fluorescence assay relative to control; procedure, shortened: as §1
T4 sequence (whole entry): T2 sequence (P28062 whole entry)

[5] = molecular target: T5, Proteasome subunit beta type-9 (Homo sapiens, UniProt P28065); test: Inhibition of human 20S immunoproteasome beta-1 using Ac-PAL-AMC as substrate incubated for 15 mins measured for 45 mins by fluorescence assay
T5 sequence (P28065 whole entry): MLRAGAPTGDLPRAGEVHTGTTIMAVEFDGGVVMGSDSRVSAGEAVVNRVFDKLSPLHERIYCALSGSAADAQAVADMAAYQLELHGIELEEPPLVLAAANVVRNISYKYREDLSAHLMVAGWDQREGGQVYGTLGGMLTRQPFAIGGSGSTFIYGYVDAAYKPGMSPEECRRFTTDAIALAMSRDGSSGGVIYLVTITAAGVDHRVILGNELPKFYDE
Procedure, shortened: (§2)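 Human 20S immunoproteasome (0.3 nM) was given 15 min with compound (0.001-50 μM) in pH 8 buffer of 20 mM Tris-HCl, 10% glycerol, 0.01% SDS, 2% DMSO. Ac-PAL-AMC at 50 μM was the substrate. Fluorescence (ex 360/em 460 nm) was followed 45 min at 37 °C relative to control.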

[6] = molecular target: T6, Proteasome component C5 (Homo sapiens) (UniProt P20618); test: Inhibition of human 20S constitutive proteasome beta-1 at 50 uM using Z-LLE-betaNA as substrate incubated for 15 mins measured for 45 mins by fluorescence assay relative to control
T6 sequence (whole entry): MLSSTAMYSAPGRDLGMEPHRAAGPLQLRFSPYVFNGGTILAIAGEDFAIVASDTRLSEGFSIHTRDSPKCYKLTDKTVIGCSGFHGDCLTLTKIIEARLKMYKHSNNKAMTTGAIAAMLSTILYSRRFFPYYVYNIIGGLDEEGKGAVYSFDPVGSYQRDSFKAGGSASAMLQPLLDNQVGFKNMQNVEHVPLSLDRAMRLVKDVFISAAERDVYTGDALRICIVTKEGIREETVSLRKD
Procedure, shortened: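 Human 20S constitutive proteasome, 0.3 nM, was preincubated 15 min with compound (0.001-50 μM) in pH 8 Tris-HCl 20 mM, 10% glycerol, 0.01% SDS, 2% DMSO. Z-LLE-βNA at 50 μM was added. βNA fluorescence (ex 340/em 404 nm) was monitored 45 min at 37 °C against an untreated control.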

[7] = molecular target: T7, Proteasome subunit beta type-9 (Homo sapiens) (UniProt P28065); test: Inhibition of human 20S immunoproteasome beta-1 at 50 uM using Ac-PAL-AMC as substrate incubated for 15 mins measured for 45 mins by fluorescence assay relative to control; procedure, shortened: as §2
T7 sequence (whole entry): T5 sequence (P28065 whole entry)

[8] = tested on: Huh-7; test: Cytotoxicity against human HuH7 cells assessed as reduction in cell viability after 48 hrs by Hoechst 33342 staining based HCS assay; format: functional; conditions: huh-7
Procedure, shortened: (§3)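 Cells were grown at 37 °C, 5% CO2 in medium with 10% FBS, 1% penicillin-streptomycin, 2 mM glutamine: DMEM for HuH7, MDA-MB-231 and fibroblasts, EMEM for Caco2, McCoy's for HCT116, RPMI for PC3 and NCI-H727. 4000 cells/well were seeded and dosed 24 h later at 0.1-25 μM final, from DMSO stocks. After 48 h they were fixed in ethanol/acetic acid and Hoechst-stained nuclei were counted by imaging. Survival is relative to DMSO. EC50 came from dose-response curves.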

[9] = tested on: Caco-2; test: Cytotoxicity against human Caco2 cells assessed as reduction in cell viability after 48 hrs by Hoechst 33342 staining based HCS assay; format: functional; conditions: caco-2; procedure, shortened: as §3
[10] = tested on: MDA-MB-231; test: Cytotoxicity against human MDA-MB-231 cells assessed as reduction in cell viability after 48 hrs by Hoechst 33342 staining based HCS assay; format: functional; conditions: mda-mb-231; procedure, shortened: as §3
[11] = tested on: HCT-116; test: Cytotoxicity against human HCT116 cells assessed as reduction in cell viability after 48 hrs by Hoechst 33342 staining based HCS assay; format: functional; procedure, shortened: as §3
[12] = tested on: PC-3; test: Cytotoxicity against human PC3 cells assessed as reduction in cell viability after 48 hrs by Hoechst 33342 staining based HCS assay; format: functional; conditions: pc-3; procedure, shortened: as §3
[13] = tested on: NCI-H727; test: Cytotoxicity against human NCI-H727 cells assessed as reduction in cell viability after 48 hrs by Hoechst 33342 staining based HCS assay; format: functional; conditions: nci-h727; procedure, shortened: as §3
[14] = tested on: MCF7; test: Cytotoxicity against human MCF7 cells assessed as reduction in cell viability after 48 hrs by Hoechst 33342 staining based HCS assay; format: functional
[15] = tested on: Fibroblast; test: Cytotoxicity against human fibroblasts assessed as reduction in cell viability at 25 uM after 48 hrs by Hoechst 33342 staining based HCS assay
[16] = molecular target: T8, Proteasome subunit beta type-10 (Homo sapiens, UniProt P40306); test: Inhibition of human 20S immunoproteasome beta-2 using BocLRR-AMC as substrate incubated for 15 mins measured for 45 mins by fluorescence assay
T8 sequence (P40306 whole entry): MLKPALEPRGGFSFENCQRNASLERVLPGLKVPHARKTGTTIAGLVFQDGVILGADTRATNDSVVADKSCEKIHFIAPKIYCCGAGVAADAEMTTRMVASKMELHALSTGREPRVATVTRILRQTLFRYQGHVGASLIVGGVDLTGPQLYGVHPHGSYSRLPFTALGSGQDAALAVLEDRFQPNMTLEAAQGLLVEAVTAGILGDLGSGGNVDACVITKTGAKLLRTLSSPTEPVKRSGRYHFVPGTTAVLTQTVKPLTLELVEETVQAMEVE

[17] = molecular target: Proteasome Macropain subunit (Homo sapiens) (UniProt P49721); test: Inhibition of human 20S constitutive proteasome beta-2 at 50 uM using BocLRR-AMC as substrate incubated for 15 mins measured for 45 mins by fluorescence assay relative to control
Procedure, shortened: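 Purified human 20S proteasome (cCP or iCP), 0.3 nM, preincubated 15 min with compound (0.001-50 μM) in pH 8 buffer of 20 mM Tris-HCl, 10% glycerol, 0.005% Triton X-100, 2% DMSO. Then Boc-LRR-AMC at 50 μM was added. AMC fluorescence (ex 360/em 460 nm) was followed 45 min at 37 °C. Activity is relative to an untreated control.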

[18] = molecular target: T9, Proteasome subunit beta type-10 (Homo sapiens) (UniProt P40306); test: Inhibition of human 20S immunoproteasome beta-2 at 50 uM using BocLRR-AMC as substrate incubated for 15 mins measured for 45 mins by fluorescence assay relative to control
T9 sequence (whole entry): T8 sequence (P40306 whole entry)

Sequence of Proteasome Macropain subunit (Homo sapiens) (P49721 whole entry): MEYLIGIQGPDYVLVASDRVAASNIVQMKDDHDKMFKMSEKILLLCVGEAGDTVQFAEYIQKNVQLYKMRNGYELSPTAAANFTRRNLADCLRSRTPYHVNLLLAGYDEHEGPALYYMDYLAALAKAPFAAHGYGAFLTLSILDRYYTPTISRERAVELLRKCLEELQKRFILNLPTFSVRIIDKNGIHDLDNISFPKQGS

CC(C)(C)OC(=O)N[C@@H](Cc1ccc(OCc2ccccc2)cc1)C(=O)N[C@@H](CC(N)=O)C(=O)N[C@@H](C[C@]1(O)C(=O)Nc2ccccc21)C(=O)NCc1ccccc1
IC50 [1]: 1.48 µM | IC50 [2]: 1.6 µM | inhibition [3]: > 85% | inhibition [4]: > 85% | IC50 [5]: 16.1 µM | inhibition [6]: > 85% | inhibition [7]: > 85% | EC50 [8]: Not Active | EC50 [9]: Not Active | EC50 [10]: Not Active | EC50 ([11]; hct-116): Not Active | EC50 [12]: Not Active | EC50 [13]: Not Active | EC50 ([14]; mcf7): Not Active | Activity [15]: Non-Toxic

C[C@H](NC(=O)[C@H](Cc1ccc(OCc2ccccc2)cc1)NC(=O)OC(C)(C)C)C(=O)N[C@@H](C[C@]1(O)C(=O)Nc2ccccc21)C(=O)NCc1ccccc1
EC50 [8]: Not Active | EC50 [9]: Not Active | EC50 [10]: Not Active | EC50 ([11]; Homo sapiens, HCT-116, 48 h, read-out: EC50): 32 µM | EC50 [12]: Not Active | EC50 [13]: Not Active | EC50 ([14]; Homo sapiens, MCF7, 48 h, read-out: EC50): 26 µM | Activity [15]: Non-Toxic

C[C@H](NC(=O)[C@H](Cc1ccc(OCc2ccccc2)cc1)NC(=O)OC(C)(C)C)C(=O)N[C@@H](C[C@]1(O)C(=O)Nc2ccccc21)C(=O)NCC1CCCCC1
IC50 [1]: 4.3 µM | IC50 [2]: 5.2 µM | inhibition [3]: > 85% | inhibition [4]: > 85% | IC50 [5]: 4.8 µM | inhibition [6]: > 85% | inhibition [7]: > 85% | IC50 [16]: 16 µM | inhibition [17]: > 85% | inhibition [18]: > 85%

C[C@H](NC(=O)Cc1cccc(Oc2ccccc2)c1)C(=O)N[C@@H](C[C@]1(O)C(=O)Nc2ccccc21)C(=O)NCc1ccccc1
IC50 [1]: 0.35 µM | IC50 [2]: 0.26 µM | inhibition [3]: > 85% | inhibition [4]: > 85% | IC50 [5]: 14 µM | inhibition [6]: > 85% | inhibition [7]: > 85% | IC50 [16]: 14.3 µM | inhibition [17]: > 85% | inhibition [18]: > 85%

C[C@H](NC(=O)[C@H](Cc1ccc(OCc2ccccc2)cc1)NC(=O)OC(C)(C)C)C(=O)N[C@@H](C[C@]1(O)C(=O)Nc2ccccc21)C(=O)NCc1cccc2ccccc12
IC50 [1]: 1.4 µM | IC50 [2]: 1.9 µM | inhibition [3]: > 85% | inhibition [4]: > 85% | IC50 [5]: 2.77 µM | inhibition [6]: > 85% | inhibition [7]: > 85% | IC50 [16]: 2.7 µM | inhibition [17]: > 85% | inhibition [18]: > 85%

NCCCC[C@H](NC(=O)[C@@H](N)Cc1ccc(OCc2ccccc2)cc1)C(=O)N[C@@H](C[C@]1(O)C(=O)Nc2ccccc21)C(=O)NCc1ccccc1
IC50 [1]: 2.9 µM | IC50 [2]: 3.8 µM | inhibition [3]: > 85% | inhibition [4]: > 85% | IC50 [5]: 4.3 µM | inhibition [6]: > 85% | inhibition [7]: > 85% | IC50 [16]: 0.82 µM | inhibition [17]: > 85% | inhibition [18]: > 85%

CC(C)(C)OC(=O)N[C@@H](Cc1ccc(OCc2ccccc2)cc1)C(=O)NCC(=O)N[C@@H](C[C@]1(O)C(=O)Nc2ccccc21)C(=O)NCc1ccccc1
IC50 [1]: 6.2 µM | IC50 [2]: 7.8 µM | inhibition [3]: > 85% | inhibition [4]: > 85% | IC50 [5]: 12.6 µM | inhibition [6]: > 85% | inhibition [7]: > 85% | IC50 [16]: 8.9 µM | inhibition [17]: > 85% | inhibition [18]: > 85%

C[C@H](NC(=O)[C@H](Cc1ccc(OCc2ccccc2)cc1)NC(=O)OC(C)(C)C)C(=O)N[C@@H](C[C@]1(O)C(=O)Nc2ccccc21)C(=O)NCC(C)(C)C
IC50 [1]: 11.3 µM | IC50 [2]: 12.6 µM | inhibition [3]: > 85% | inhibition [4]: > 85% | IC50 [5]: 21 µM | inhibition [6]: > 85% | inhibition [7]: > 85% | IC50 [16]: 30 µM | inhibition [17]: > 85% | inhibition [18]: > 85%
